Data set [1] has as its target Tyrosine-protein kinase ABL1 (Homo sapiens) (UniProt P00519). The experiment in a line: Inhibition of ABL (unknown origin) at 1000 nM relative to control.
The target of data set [2] is Platelet-derived growth factor receptor alpha (Homo sapiens) (UniProt P16234). The experiment in a line: Inhibition of PDGFR-alpha (unknown origin) at 1000 nM relative to control. The gist of the method: (§1)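 Purified recombinant kinase domains run in ELISA on precoated poly(Glu,Tyr) 4:1 (20 µg/mL) with 10 µM ATP in 50 mM HEPES pH 7.4, 50 mM MgCl2, 0.5 mM MnCl2, 0.2 mM Na3VO4, 1 mM DTT; 1% DMSO control; 60 min at 37 °C. Phosphotyrosine read by PY99 antibody, HRP anti-mouse IgG, OPD/H2O2 at 490 nm; inhibition = [1−A490/A490control]×100%; two separate experiments.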
Sequence of Platelet-derived growth factor receptor alpha (Homo sapiens) (P16234 whole entry, the tested form may be a part): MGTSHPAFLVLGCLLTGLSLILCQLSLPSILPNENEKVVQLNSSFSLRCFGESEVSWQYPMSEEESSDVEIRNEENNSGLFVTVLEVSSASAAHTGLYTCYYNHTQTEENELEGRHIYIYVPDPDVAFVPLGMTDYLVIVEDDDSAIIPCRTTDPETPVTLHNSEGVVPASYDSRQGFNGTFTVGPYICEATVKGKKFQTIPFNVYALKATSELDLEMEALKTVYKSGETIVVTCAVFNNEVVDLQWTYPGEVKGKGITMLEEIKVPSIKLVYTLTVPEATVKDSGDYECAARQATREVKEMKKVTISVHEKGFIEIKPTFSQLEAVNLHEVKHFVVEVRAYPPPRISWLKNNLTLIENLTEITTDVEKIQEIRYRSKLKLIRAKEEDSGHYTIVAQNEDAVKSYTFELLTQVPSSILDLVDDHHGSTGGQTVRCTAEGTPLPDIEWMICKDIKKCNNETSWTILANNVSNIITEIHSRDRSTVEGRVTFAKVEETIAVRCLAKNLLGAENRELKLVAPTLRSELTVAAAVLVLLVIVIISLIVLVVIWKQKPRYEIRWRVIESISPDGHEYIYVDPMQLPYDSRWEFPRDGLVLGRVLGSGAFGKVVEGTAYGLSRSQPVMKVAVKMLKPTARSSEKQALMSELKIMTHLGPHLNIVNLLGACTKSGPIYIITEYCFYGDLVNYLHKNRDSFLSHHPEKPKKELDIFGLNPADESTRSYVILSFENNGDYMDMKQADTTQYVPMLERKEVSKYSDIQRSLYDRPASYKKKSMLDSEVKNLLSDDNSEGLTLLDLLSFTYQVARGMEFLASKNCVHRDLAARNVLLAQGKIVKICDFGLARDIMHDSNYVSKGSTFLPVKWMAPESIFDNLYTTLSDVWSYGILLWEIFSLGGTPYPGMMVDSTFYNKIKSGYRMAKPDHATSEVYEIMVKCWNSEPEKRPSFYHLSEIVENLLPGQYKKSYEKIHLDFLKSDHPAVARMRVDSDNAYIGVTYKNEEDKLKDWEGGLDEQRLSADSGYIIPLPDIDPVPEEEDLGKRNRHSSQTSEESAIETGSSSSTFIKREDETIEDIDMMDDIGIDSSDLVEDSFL

Data set [3] concerns the target Tyrosine-protein kinase JAK1 (Homo sapiens) (UniProt P23458). Nature of the data set: Inhibition of JAK1 (unknown origin) at 10 nM relative to control. The method, boiled down: as §1
Data set [4] addresses Tyrosine-protein kinase ABL1 (Homo sapiens) (UniProt P00519). The experiment in a line: Inhibition of ABL (unknown origin) at 10 nM relative to control.
For data set [5], the target named is T1, Ephrin type-B receptor 2 (Homo sapiens) (UniProt P29323).
T1 sequence (whole entry): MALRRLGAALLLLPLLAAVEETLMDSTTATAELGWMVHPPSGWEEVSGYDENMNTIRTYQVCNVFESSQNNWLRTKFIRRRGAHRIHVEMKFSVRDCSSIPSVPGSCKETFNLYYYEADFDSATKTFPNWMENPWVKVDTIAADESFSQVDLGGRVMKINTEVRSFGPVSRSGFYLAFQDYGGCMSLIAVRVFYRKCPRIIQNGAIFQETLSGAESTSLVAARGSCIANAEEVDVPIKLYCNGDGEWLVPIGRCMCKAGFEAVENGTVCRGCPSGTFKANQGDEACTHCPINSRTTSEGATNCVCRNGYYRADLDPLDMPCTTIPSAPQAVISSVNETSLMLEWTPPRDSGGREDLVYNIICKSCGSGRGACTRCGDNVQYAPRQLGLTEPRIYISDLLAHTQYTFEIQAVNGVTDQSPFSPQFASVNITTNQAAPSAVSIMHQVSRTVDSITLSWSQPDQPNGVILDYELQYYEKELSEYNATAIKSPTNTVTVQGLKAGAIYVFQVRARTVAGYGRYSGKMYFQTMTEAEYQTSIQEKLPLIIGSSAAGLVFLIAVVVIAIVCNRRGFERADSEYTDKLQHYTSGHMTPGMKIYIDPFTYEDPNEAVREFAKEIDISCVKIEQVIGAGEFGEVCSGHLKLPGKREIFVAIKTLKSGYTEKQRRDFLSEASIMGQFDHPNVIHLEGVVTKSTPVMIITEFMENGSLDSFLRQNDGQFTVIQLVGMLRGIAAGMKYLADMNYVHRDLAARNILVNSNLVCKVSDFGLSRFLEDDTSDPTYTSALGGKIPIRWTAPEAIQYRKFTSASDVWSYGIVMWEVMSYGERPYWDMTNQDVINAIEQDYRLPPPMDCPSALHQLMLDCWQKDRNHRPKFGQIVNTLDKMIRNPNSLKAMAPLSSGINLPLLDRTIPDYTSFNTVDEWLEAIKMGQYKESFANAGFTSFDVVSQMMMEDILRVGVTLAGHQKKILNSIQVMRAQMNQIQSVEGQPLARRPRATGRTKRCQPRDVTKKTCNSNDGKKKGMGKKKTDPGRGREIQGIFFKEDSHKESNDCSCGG
The experiment in a line: Inhibition of EPH-B2 (unknown origin) at 10 nM relative to control. The method, boiled down:
as §1

The subject of another data set is NCI-H2286. The experiment in a line: Antiproliferative activity against human NCI-H2286 cells harboring DDR2 mutation after 72 hrs by CCK8 assay. The conditions noted are these: NCI-H2286, 72 h. Type of data set: functional, cell-based. The gist of the method: (§2)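 Cells seeded at low density in growth medium and compounds added the next day. Incubated 72 h, then proliferation read by sulforhodamine B, MTT or CCK-8. IC50 obtained by four-parameter concentration-response curve fitting.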
Background: Tetrazolium dyes change colour on reduction, which living cells bring about.

Data set [6] has as its target Cyclin-dependent kinase 1 (Homo sapiens) (UniProt P06493). The experiment in a line: Inhibition of CDK1 (unknown origin) at 10 nM relative to control.
The target in data set [7] is Vascular endothelial growth factor receptor 2 (Homo sapiens) (UniProt P35968). The experiment in a line: Inhibition of VEGFR2 (unknown origin) at 1000 nM relative to control. The method, boiled down:
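ELISA with purified recombinant kinase on plates precoated with poly(Glu,Tyr) 4:1 at 20 µg/mL. ATP 10 µM in HEPES pH 7.4 buffer with MgCl2, MnCl2, Na3VO4 and DTT. Run 60 min at 37 °C. Detected with anti-phosphotyrosine PY99, HRP secondary antibody and o-phenylenediamine, read at 490 nm. Inhibition % = [1 − A490/A490 control]×100. 1% DMSO as negative control.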

The target in data set [8] is Ephrin type-A receptor 2 (Homo sapiens) (UniProt P29317). Nature of the data set: Inhibition of EPH-A2 (unknown origin) at 100 nM relative to control. The gist of the method:
as §1

Data set [9] has as its target Receptor tyrosine-protein kinase erbB-2 (Homo sapiens) (UniProt P04626). The experiment in a line: Inhibition of ErbB2 (unknown origin) at 10 nM relative to control. The method, boiled down:
as §1

A short description of data set [10]: Efflux ratio of permeability in human Caco2 cells at 5 uM after 120 mins by LC-MS/MS analysis. Type of data set: ADME, cell-based. The note with it: Caco-2. The gist of the method: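 Caco-2 (C2BBe1) monolayers grown to confluence on collagen-coated transwell polycarbonate membranes. Compound at 5 μM added apically or basolaterally in HBSS with 10 mM HEPES at pH 7.4 and 6.8. Duplicate samples taken at 120 min and analysed by LC-MS/MS. Efflux ratio = Papp(B→A)/Papp(A→B).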
In general terms: Caco-2 monolayers are a common model of the intestinal barrier.

Data set [11] has as its target Tyrosine-protein kinase receptor UFO (Homo sapiens) (UniProt P30530). Nature of the data set: Inhibition of AXL (unknown origin) at 100 nM relative to control.
The nature of data set [12]: AUC (0 to t) in ICR(CD-1) mouse at 10 mg/kg, po administered via gavage by triple quadrupole mass spectrometric analysis. Type of data set: ADME, organism-based. The note with it: in vivo. The gist of the method:
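Oral gavage at 1 mg/mL in 1% Tween80/water to male ICR mice (18-22 g, n=3). Plasma sampled at 0.25, 0.5, 1, 2, 4, 8 and 24 h, protein precipitated with methanol:acetonitrile (1:1) containing internal standard, and quantified by UPLC-triple quadrupole MS. AUC and MRT were taken from per-animal time-concentration curves. Cmax is the maximum plasma level and Tmax the time to reach it.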

Data set [13] concerns the target ALK tyrosine kinase receptor (Homo sapiens) (UniProt Q9UM73). Nature of the data set: Inhibition of ALK (unknown origin) at 10 nM relative to control.
In data set [14] the target is T1, Ephrin type-B receptor 2 (Homo sapiens). Nature of the data set: Inhibition of EPH-B2 (unknown origin) at 1000 nM relative to control. The gist of the method:
as §1

Data set [15] can be described thus: Antiproliferative activity against human UM-UC-14 cells harboring FGFR3 mutation after 72 hrs by CCK8 assay. Format: functional, cell-based. The note with it: UMUC14, 72 h. The method, boiled down: as §2

The record followed here is ChEMBL document CHEMBL4411287, “Discovery and optimization of a series of 3-substituted indazole derivatives as multi-target kinase inhibitors for the treatment of lung squamous cell carcinoma” (Eur J Med Chem, 2019).

Sequence of Tyrosine-protein kinase ABL1 (Homo sapiens) (P00519 whole entry, the tested form may be a part): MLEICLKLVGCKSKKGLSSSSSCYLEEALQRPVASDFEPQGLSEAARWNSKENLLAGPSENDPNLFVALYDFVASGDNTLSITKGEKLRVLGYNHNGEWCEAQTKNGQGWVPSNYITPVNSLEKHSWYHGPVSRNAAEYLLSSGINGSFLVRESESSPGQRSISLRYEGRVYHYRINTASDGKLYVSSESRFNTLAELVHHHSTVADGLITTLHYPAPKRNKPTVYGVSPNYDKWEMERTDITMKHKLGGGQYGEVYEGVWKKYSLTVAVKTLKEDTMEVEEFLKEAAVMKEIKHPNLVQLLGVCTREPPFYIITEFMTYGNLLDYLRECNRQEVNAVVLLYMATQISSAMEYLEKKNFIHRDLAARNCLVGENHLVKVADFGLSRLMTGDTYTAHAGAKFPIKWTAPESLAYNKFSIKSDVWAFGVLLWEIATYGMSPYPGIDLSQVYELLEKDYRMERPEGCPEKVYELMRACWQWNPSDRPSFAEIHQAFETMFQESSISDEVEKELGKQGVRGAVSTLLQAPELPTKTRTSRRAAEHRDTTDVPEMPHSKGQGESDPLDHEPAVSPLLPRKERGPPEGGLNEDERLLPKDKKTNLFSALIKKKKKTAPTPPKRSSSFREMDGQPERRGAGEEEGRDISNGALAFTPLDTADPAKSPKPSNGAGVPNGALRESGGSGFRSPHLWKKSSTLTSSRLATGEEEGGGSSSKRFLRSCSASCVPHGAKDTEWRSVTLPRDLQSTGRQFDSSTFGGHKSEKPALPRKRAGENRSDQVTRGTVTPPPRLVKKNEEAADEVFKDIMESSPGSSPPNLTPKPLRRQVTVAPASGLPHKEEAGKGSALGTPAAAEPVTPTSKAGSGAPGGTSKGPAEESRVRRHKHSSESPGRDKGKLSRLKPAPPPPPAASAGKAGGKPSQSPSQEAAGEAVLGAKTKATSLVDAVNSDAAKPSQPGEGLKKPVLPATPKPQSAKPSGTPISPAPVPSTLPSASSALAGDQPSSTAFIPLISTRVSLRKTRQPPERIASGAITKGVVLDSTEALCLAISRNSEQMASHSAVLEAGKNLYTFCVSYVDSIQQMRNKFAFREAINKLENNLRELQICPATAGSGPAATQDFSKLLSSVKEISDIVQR
Sequence of Tyrosine-protein kinase JAK1 (Homo sapiens) (P23458 whole entry): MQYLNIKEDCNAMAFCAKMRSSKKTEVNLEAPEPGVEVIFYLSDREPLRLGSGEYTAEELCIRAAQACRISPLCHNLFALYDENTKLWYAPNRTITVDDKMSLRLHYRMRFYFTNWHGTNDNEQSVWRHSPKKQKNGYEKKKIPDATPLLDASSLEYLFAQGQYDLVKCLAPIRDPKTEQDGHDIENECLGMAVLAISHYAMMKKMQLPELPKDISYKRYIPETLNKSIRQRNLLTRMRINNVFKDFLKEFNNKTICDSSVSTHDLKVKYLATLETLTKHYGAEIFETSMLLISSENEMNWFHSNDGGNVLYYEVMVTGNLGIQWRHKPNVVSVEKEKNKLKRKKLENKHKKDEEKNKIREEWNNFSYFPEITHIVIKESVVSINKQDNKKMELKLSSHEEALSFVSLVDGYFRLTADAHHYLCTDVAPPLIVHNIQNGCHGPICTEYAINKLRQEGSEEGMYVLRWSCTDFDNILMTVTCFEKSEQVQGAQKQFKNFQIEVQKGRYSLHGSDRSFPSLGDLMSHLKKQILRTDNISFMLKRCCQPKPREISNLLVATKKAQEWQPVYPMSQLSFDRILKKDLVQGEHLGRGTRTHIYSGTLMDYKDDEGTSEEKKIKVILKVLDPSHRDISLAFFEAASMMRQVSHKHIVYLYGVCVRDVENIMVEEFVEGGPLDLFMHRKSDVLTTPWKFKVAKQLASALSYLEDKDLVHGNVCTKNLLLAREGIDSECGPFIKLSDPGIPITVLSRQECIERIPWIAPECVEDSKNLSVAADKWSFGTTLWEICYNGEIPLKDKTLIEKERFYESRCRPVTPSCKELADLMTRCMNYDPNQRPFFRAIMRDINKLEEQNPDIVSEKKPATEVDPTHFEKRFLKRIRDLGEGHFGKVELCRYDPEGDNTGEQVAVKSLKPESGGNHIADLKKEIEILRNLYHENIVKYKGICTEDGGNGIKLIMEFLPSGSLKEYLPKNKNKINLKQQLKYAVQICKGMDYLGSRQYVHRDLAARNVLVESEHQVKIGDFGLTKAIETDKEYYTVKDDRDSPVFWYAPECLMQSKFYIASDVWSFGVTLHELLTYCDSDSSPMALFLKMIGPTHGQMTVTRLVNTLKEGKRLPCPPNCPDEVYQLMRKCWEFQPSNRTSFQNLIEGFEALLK
Sequence of Vascular endothelial growth factor receptor 2 (Homo sapiens) (P35968 whole entry): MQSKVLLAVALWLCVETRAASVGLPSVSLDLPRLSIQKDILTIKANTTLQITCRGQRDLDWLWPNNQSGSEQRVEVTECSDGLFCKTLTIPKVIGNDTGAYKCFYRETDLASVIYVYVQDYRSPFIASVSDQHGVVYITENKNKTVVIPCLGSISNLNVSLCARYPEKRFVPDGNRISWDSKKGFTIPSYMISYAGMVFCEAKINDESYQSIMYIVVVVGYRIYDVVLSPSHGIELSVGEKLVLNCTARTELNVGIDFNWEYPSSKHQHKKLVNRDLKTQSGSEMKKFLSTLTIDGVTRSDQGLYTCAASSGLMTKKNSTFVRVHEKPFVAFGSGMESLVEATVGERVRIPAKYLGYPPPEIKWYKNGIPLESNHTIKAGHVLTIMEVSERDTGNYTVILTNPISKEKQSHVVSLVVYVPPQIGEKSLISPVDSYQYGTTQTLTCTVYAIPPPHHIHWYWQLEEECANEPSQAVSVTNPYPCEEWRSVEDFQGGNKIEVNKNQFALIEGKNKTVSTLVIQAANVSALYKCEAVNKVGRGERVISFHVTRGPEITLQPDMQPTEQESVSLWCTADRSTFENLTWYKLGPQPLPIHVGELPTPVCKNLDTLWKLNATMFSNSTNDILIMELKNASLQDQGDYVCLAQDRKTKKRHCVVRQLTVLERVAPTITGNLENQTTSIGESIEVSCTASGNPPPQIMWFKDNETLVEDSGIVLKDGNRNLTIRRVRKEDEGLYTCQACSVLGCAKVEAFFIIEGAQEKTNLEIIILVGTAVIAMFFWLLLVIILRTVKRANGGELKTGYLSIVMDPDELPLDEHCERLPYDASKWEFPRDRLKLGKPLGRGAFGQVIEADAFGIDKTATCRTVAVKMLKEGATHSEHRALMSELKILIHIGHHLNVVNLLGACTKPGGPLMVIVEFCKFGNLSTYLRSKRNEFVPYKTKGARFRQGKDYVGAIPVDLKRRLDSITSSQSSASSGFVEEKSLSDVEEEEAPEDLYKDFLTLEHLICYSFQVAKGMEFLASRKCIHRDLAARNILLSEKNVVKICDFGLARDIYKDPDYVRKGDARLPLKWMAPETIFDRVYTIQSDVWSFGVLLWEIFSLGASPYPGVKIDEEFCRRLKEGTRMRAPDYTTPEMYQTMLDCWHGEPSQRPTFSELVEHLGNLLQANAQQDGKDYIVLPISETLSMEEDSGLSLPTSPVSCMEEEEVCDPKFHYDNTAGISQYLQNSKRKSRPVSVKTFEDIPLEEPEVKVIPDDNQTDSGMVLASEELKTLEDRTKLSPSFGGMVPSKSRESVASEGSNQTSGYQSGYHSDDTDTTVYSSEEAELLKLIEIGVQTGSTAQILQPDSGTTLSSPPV
Sequence of Cyclin-dependent kinase 1 (Homo sapiens) (P06493 whole entry, looked up): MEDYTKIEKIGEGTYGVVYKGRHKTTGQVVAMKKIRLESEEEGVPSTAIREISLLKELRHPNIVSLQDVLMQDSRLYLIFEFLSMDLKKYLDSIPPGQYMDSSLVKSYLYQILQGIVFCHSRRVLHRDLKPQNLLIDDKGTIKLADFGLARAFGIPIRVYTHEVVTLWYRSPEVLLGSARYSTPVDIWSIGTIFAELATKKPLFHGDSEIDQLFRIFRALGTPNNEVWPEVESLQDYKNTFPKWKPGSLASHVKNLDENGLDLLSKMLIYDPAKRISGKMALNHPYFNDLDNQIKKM

Broadly, the inhibition is the relative decrease from the control value, in per cent. By IC50 is commonly meant the concentration at which inhibition is half-maximal. The term efflux ratio denotes a quotient of directional permeabilities that is used to spot active efflux. As usually defined, the AUC(0-t) is exposure summed from dosing to a finite time, without extrapolation to infinity. Low values mean low exposure, high ones high exposure. As to `Cc1ccc(C(=O)Nc2cccc(C(F)(F)F)c2)cc1-c1ccc2c(-c3cnn(C4CC4)c3)n[nH]c2c1`, the inhibition in [1] is 100%; in data set [2] it was 100%; in data set [3], 0.2%; in data set [4], 22%; in [5] it was 48%; in [6], -0.1%. Also, the inhibition in data set [7] was determined as 100%; in data set [8], 100%; in data set [9], 8.2%; in data set [11], 72.6%; in data set [13] it was 60%; in data set [14] it was 86.9%. Also, the values for the IC50 (in the data set with NCI-H2286; in [15]) were 93 nM and 307 nM, respectively. In addition, the efflux ratio at 2 h, 5 µM in [10] is 1.1. This compound also yielded an AUC(0-t) in [12] of 7640 ng·h/mL.
